Results from different studies.
Lines come from different studies, so protocols differ.
Serine protease HTRA1 S328A: Serine protease HTRA1 (Homo sapiens, UniProt Q92743, S328A)
PTGS2: Prostaglandin G/H synthase 2 (PTGS2, Homo sapiens, UniProt P35354)
TMEM97: Sigma intracellular receptor 2 (TMEM97, Homo sapiens, UniProt Q5BJF2)
tspO: tspO (Cereibacter sphaeroides, UniProt Q9RFC8)

SMILES | target | read-out | action | method | pH | measurement | value
CC(C)(NC(=O)O[C@@H]1CN2CCC1CC2)c1csc(-c2ccc(F)cc2)n1 | Lysosomal acid glucosylceramidase (GBA1, Homo sapiens, UniProt P04062) | enzyme activity | inhibitor |  |  | IC50 | > 300 µM
CC(C)C[C@H](NC(=O)[C@H](CC(=O)O)NC(=O)[C@H](CC(=O)O)NC(=O)[C@H](CC(=O)O)NC(=O)[C@@H](NC(=O)[C@H](Cc1c[nH]c2ccccc12)NC(=O)[C@@H](N)CCC(=O)O)[C@@H](C)O)C(=O)N[C@@H](CO)C(=O)N[C@H](C(=O)N[C@@H](CC(C)C)C(=O)N[C@@H](C)C(=O)O)C(C)C | Serine protease HTRA1 S328A | binding |  | ITC | pH 8 | Kd | 20.5 µM
O=C1Nc2ccccc2/C1=C/c1cn(-c2nc(Cl)nc(N3CCOCC3)n2)c2ccccc12 | PTGS2 | enzyme activity | inhibitor |  |  | IC50 | 2 µM
Cc1c2ccncc2c(C)c2c1[nH]c1ccccc12 | TMEM97 | ligand displacement |  | radioligand |  | Ki | > 10000 nM
CC(C)C[C@H](NC(=O)[C@H](CO)NC(=O)[C@H](CCC(=O)O)NC(=O)[C@@H](NC(=O)[C@H](CC(C)C)NC(=O)[C@H](CC(=O)O)NC(=O)[C@H](CC(=O)O)NC(=O)[C@H](CC(=O)O)NC(=O)[C@@H](NC(=O)[C@H](Cc1c[nH]c2ccccc12)NC(=O)[C@@H](N)CCC(=O)O)[C@@H](C)O)C(C)C)C(=O)O | Serine protease HTRA1 S328A | binding |  | ITC | pH 8 | Kd | 39.7 µM
CC(C)C[C@H](NC(=O)[C@H](Cc1ccccc1)NC(=O)c1cnccn1)B(O)O | Serine protease HTRA2, mitochondrial (HTRA2, Homo sapiens, UniProt O43464) | enzyme activity | inhibitor |  |  | IC50 | > 33 µM
CC(C)C[C@H](NC(=O)CNC(=O)[C@H](C)NC(=O)c1ccc(S(=O)(=O)NC[C@H]2O[C@@H](C)[C@@H](O)[C@@H](O)[C@@H]2O)cc1)C(=O)N[C@@H](C)C(=O)N[C@H]1CCN(c2cc3c(cc2F)c(=O)c(C(=O)O)cn3C2CC2)C1 | Fucose-binding lectin PA-IIL (lecB, Pseudomonas aeruginosa, UniProt Q9HYN5) | ligand displacement |  | FP |  | Ki | 1430 nM
COc1cc(C(=O)N2CC[C@@H](O)[C@@H](N)C2)cc2nc(-c3cc4ccccc4n3CC3CC3)n(C)c12 | PTGS2 | enzyme activity | inhibitor |  |  | IC50 | > 100 µM
CC(C)(C)[C@]1(O)CCN2C[C@@H]3c4ccccc4CCc4cccc(c43)[C@H]2C1 | TMEM97 | ligand displacement |  | radioligand |  | Ki | 4790 nM
Cc1cc2c(C(C)C)c(O)c(O)c(C=O)c2c(O)c1-c1c(C)cc2c(C(C)C)c(O)c(O)c(C=O)c2c1O | tspO | binding |  | fluorescence |  | Kd | 6 µM
CN(CCCN1c2ccccc2CCc2ccccc21)CC(=O)c1ccc(Cl)cc1 | TMEM97 | ligand displacement |  | radioligand |  | Ki | 2010 nM
COc1cc(/C=C/C(=O)CC(=O)/C=C/c2ccc(O)c(OC)c2)ccc1O | tspO | binding |  | fluorescence |  | Kd | 1.4 µM
COc1ncccc1-c1cnn2ccc(N3CCN(C(=O)OC(C)C)CC3)nc12 | Acetylcholine receptor subunit alpha (CHRNA1, Homo sapiens, UniProt P02708) | ion current | inhibitor |  |  | IC50 | 12 µM
COc1cc2c(cc1OC)C(=O)C(CC1CCN(Cc3ccccc3)CC1)C2 (stereo not drawn) | TMEM97 | ligand displacement |  | radioligand |  | Ki | 84 nM
Cc1c(-c2ccccc2)no[n+]1[O-] | Thioredoxin glutathione reductase (Schistosoma mansoni, UniProt Q962Y6) | enzyme activity | inhibitor |  |  | IC50 | > 50 µM
CC[C@H](C)[C@H](NC(=O)[C@H](Cc1c[nH]c2ccccc12)NC(=O)[C@H](C)NC(=O)[C@H](C)NC(=O)[C@H](Cc1ccc(O)cc1)NC(=O)[C@@H](N)CO)C(=O)N[C@@H](CC(=O)O)C(=O)N[C@H](C(=O)N[C@@H](CCC(=O)O)C(=O)N[C@@H](CC(=O)O)C(=O)N[C@@H](CC(C)C)C(=O)O)C(C)C | Serine protease HTRA1 S328A | binding |  | ITC | pH 8 | Kd | 34 µM
OCCN1CCN(CCCN2c3ccccc3C=Cc3ccccc32)CC1 | TMEM97 | ligand displacement |  | radioligand |  | Ki | 126 nM
NC[C@@H]1[C@H]2CN3C(=O)c4cccn4[C@@H]4NC(N)=N[C@@]43[C@@H]2[C@]2(N=C(N)N[C@H]2O)[C@H]1Cl (racemic) | Proteasome subunit beta type-8, chymotrypsin-like site (PSMB8, Homo sapiens, UniProt P28062) | enzyme activity | inhibitor |  |  | IC50 | 4.8 µM
